# From PMC3846926 (Neuropharmacology, 2010)
# Entries after “also recorded” stand apart in the source; their conditions may differ.
# Legend:
# [1] = system: ASIC currents in cultured hippocampal neurons; assay: ASIC currents in primary cultured hippocampal neurons, whole-cell voltage clamp; assay type: cell-based, mouse; conditions: for Inhibition (potency), grade in words: diarylamidines of Table 1, cultured hippocampal neurons; for effect on rates of desensitization of ASIC currents: sub-maximal concentrations
# [2] = system: ASIC current; conditions: Wu et al., 2004, cited from earlier work
# [3] = system: ENaC channels expressed in oocytes; assay: ENaC current in Xenopus oocytes, two-electrode voltage clamp; assay type: cell-based; conditions: 100 µM; for effect on ENaC activities: oocytes; for relative current of ENaC with compound: relative to control without diarylamidine, holding -70 mV
# How it was run: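 Defolliculated (collagenase, 60–120 min) stage V–VI Xenopus laevis oocytes were injected with 1 ng ENaC α/β/γ cRNA and kept 3 days at 19 °C in low-Na+ ringer. Two-electrode voltage clamp at −70 mV, 22–26 °C, in ringer pH 7.4. Amiloride superfusion was replaced by amiloride-free solution, then test compound (100 µM) was applied without amiloride. Amiloride-sensitive current recorded at 1 kHz.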
# [4] = biological target: T1, ASIC1a (Rattus norvegicus, UniProt P55926); assay: ASIC1a currents in oocytes; assay type: cell-based; conditions: 100 µM
# T1 sequence (P55926 1-526): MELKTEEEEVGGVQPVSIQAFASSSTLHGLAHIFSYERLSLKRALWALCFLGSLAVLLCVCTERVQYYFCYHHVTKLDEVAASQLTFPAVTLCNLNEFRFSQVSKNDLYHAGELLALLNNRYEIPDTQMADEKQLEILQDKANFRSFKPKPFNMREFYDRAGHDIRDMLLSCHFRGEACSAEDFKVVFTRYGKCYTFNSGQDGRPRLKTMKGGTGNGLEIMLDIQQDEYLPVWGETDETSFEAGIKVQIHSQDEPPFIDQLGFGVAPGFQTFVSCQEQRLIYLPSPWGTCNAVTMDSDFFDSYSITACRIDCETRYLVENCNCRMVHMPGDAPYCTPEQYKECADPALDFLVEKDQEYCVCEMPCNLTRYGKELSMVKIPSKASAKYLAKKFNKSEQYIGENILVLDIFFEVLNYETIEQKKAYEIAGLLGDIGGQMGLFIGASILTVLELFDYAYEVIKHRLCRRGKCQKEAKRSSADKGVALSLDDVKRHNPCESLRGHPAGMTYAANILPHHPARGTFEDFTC
# [5] = biological target: T2, homomeric ASIC1a (Rattus norvegicus, UniProt P55926); assay: ASIC1a current in transfected CHO cells, patch clamp; assay type: cell-based
# T2 sequence (P55926 1-526): T1 sequence (P55926 1-526)
# How it was run: (§1)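 CHO cells in F12 with 10% fetal bovine serum, cotransfected at ~50% confluence with the individual ASIC subunit cDNA (1.8 µg) plus GFP DNA (0.2 µg) per dish. GFP-positive cells whole-cell patch-clamped 48–72 h after plating, held at −60 mV. Activating pH: 6.0 (ASIC1a, 1b), 5.0 (ASIC2a), 6.5 (ASIC3). Test compound perfused 2 min. Currents normalized to control; IC50 from logistic fit; mean ± S.E.M.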
# [6] = biological target: T3, homomeric ASIC1b (Rattus norvegicus, UniProt P55926); assay: ASIC1b current in transfected CHO cells, patch clamp; assay type: cell-based; conditions: pH 6, read-out: inhibition of ASIC1b current
# T3 sequence (P55926 1-559 isoform P55926-3): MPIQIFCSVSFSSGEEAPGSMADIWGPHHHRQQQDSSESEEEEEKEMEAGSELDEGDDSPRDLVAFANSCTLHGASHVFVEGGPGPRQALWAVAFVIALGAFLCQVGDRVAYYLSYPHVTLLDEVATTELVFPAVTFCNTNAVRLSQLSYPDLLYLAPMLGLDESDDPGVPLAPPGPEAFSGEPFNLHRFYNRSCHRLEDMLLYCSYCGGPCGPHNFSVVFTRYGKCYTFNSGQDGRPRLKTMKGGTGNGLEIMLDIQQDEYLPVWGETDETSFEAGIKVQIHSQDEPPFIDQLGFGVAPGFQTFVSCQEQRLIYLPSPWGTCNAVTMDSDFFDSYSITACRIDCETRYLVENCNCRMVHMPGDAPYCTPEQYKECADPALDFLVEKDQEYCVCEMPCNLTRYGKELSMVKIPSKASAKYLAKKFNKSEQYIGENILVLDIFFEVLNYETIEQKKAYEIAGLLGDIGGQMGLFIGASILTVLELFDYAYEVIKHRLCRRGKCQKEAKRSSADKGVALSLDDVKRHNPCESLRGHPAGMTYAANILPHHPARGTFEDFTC
# How it was run: as §1
# [7] = biological target: T4, homomeric ASIC2a (Rattus norvegicus, UniProt Q62962); assay: ASIC2a current in transfected CHO cells, patch clamp; assay type: cell-based; conditions: pH 5, read-out: inhibition of ASIC2a current
# T4 sequence (Q62962 1-512): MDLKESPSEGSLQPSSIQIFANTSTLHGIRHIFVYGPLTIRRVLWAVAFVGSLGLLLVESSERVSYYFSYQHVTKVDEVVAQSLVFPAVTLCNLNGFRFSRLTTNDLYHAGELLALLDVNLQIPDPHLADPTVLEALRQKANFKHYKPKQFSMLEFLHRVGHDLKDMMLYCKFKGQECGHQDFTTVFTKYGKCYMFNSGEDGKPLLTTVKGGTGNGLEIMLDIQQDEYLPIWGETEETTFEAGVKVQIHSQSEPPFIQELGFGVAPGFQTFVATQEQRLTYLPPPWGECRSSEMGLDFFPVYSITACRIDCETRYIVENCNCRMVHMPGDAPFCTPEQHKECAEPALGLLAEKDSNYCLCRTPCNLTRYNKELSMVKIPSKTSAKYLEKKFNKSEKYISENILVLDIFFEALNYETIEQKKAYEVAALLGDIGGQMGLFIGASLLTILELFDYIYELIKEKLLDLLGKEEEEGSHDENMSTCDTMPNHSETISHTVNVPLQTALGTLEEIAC
# How it was run: as §1
# [8] = biological target: T5, homomeric ASIC3 (Rattus norvegicus, UniProt O35240); assay: ASIC3 current in transfected CHO cells, patch clamp; assay type: cell-based; conditions: pH 6.5, read-out: inhibition of ASIC3 current
# T5 sequence (O35240 1-533): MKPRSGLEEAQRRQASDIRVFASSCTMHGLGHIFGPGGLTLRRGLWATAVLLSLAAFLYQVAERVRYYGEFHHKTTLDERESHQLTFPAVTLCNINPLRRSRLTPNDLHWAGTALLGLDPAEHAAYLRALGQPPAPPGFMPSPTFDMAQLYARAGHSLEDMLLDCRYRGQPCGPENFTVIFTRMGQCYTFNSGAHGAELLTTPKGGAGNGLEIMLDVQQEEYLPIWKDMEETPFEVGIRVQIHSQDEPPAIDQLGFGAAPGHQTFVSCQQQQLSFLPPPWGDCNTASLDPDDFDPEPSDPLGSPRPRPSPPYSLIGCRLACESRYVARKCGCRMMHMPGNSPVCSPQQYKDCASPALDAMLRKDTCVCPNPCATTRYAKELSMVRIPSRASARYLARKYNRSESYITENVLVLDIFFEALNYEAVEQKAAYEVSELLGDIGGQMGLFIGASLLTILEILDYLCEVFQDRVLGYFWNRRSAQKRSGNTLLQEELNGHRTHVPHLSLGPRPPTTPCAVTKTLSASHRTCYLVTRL
# How it was run: as §1
# [9] = system: cultured hippocampal neurons; assay type: cell-based, mouse; conditions: 10 µM, current clamp
# [10] = system: ENaC; conditions: read-out: IC50 on ENaC; very weak inhibition; ref Ugawa et al., 2007; cited from earlier work
# [11] = 200 µM, cultured hippocampal neurons
compound,measurement,setting,value
N=C(N)NC(=O)c1nc(Cl)c(N)nc1N [Amiloride],effect on desensitization of ASIC current,[1]; amiloride 80 µM co-applied with pH 5.8,did not accelerate; also recorded: little effect
same,desensitization time constant of ASIC currents,"[1]; amiloride 80 µM co-applied with pH 5.8, control 0.83 ± 0.15 s",0.72 ± 0.14 s
same,IC50,"[2]; read-out: IC50 on ASIC current, ref Waldmann et al., 1997",10 to 20 µM
same,concentration required to completely block the neuronal ASIC currents,"[2]; ref Baron et al., 2002",200 to 500 µM
CC1(C)[C@@H](OC(=O)CCC(=O)O)CC[C@]2(C)[C@H]3C(=O)C=C4[C@@H]5C[C@@](C)(C(=O)O)CC[C@]5(C)CC[C@@]4(C)[C@]3(C)CC[C@@H]12 [Carbenoxolone],effect on ASIC currents,[1]; [11],failed to inhibit; also recorded: did not inhibit
"N=C(N)c1ccc(-c2cc3ccc(C(=N)N)cc3[nH]2)cc1 [DAPI, 4′,6-diamidino-2-phenylindole]","Inhibition (potency), grade in words",[1],Strong inhibition
same,effect on rates of desensitization of ASIC currents,[1],did not have marked effects
same,effect on ENaC activities,[3],did not inhibit; also recorded: ineffective
same,relative current of ENaC with compound,[3],0.98 ± 0.04
same,block of ASIC1a currents in oocytes,[4],almost completely
N=C(N)c1ccc(/N=N/Nc2ccc(C(=N)N)cc2)cc1 [Diminazene],desensitization time constant of ASIC currents,"[1]; 1 µM by perfusion, control 1.7 ± 0.2 s",0.4 ± 0.1 s
same,"Inhibition (potency), grade in words",[1],Strong inhibition
same,desensitization time constant of ASIC currents,"[1]; diminazene 3 µM co-applied with pH 5.8, control 1.6 ± 0.3 s",0.4 ± 0.1 s
same,effect on ENaC activities,[3],did not inhibit; also recorded: ineffective
same,relative current of ENaC with compound,[3],1.11 ± 0.05
same,block of ASIC1a currents in oocytes,[4],almost completely
same,IC50,[5],~3 µM
same,inhibition at 3 µM,"[5]; CHO, pH 6, read-out: inhibition of ASIC1a current",39 ± 3.8%
same,inhibition at 3 µM,[6],92 ± 0.5%
same,inhibition at 3 µM,[7],51 ± 6.1%
same,inhibition at 3 µM,[8],74 ± 0.6%
same,effect on low pH-induced depolarization and excitation,[9],dramatically attenuated; also recorded: markedly attenuated
N=C(N)c1ccc(/C=C/c2ccc(C(=N)N)cc2O)cc1 [Hydroxystilbamidine],IC50,[1],1.5 µM
same,"Inhibition (potency), grade in words",[1],Strong inhibition
same,effect on rates of desensitization of ASIC currents,[1],did not have marked effects
same,effect on ENaC activities,[3]; listed as HSB,did not inhibit
same,relative current of ENaC with compound,[3],1.02 ± 0.04
O=C(Nc1cccc(C2=NCCN2)c1)Nc1cccc(C2=NCCN2)c1 [Imidocarb],inhibition of ASIC currents,[1]; [11],Inhibit 42 ± 7% at 200 µM
N=C(N)c1ccc2cc(OC(=O)c3ccc(N=C(N)N)cc3)ccc2c1 [Nafamostat],IC50,[10],~1000 µM
Cn1cc(NC(=O)c2cc(NC(=O)CN=C(N)N)cn2C)cc1C(=O)NCCC(=N)N [Netropsin],effect on ASIC currents,"[1]; 100 µM, cultured hippocampal neurons",did not inhibit
same,effect on ASIC currents,[1]; concentration not given,without effect; also recorded: failed to inhibit
N=C(N)c1ccc(OCCCCCOc2ccc(C(=N)N)cc2)cc1 [Pentamidine],"Inhibition (potency), grade in words",[1],Inhibition
same,effect on rates of desensitization of ASIC currents,[1],did not have marked effects
same,effect on ENaC activities,[3],did not inhibit; also recorded: ineffective
same,relative current of ENaC with compound,[3],1.02 ± 0.03
same,block of ASIC1a currents in oocytes,[4],77%
Cc1ccc(C(=O)Nc2ccc(S(=O)(=O)O)c3cc(S(=O)(=O)O)cc(S(=O)(=O)O)c23)cc1NC(=O)c1cccc(NC(=O)Nc2cccc(C(=O)Nc3cc(C(=O)Nc4ccc(S(=O)(=O)O)c5cc(S(=O)(=O)O)cc(S(=O)(=O)O)c45)ccc3C)c2)c1 [suramin],effect on ASIC currents,"[1]; 500 µM, cultured hippocampal neurons",failed to inhibit
